Assay results as given in ChEMBL document CHEMBL1126247, “Iodoaminopotentidine and related compounds: a new class of ligands with high affinity and selectivity for the histamine H2 receptor” (J Med Chem, 1992).
Values belong to the compound of their own block, whether it stands above or below them.

Tests used:
[1] = target: Histamine H2 receptor (Cavia porcellus) (UniProt P47747); assay: Histamine H2 receptor antagonistic activity at a concentration of 0.3 and 0.1 uM on the isolated guinea pig right atrium.; assay type: functional, tissue-based; details: Cardiac atrium
[2] = target: Histamine H2 receptor (Cavia porcellus) (UniProt P47747); assay: Inhibition of the positive chronotropic response (histamine H2 receptor antagonism) of guinea pig right atrium relative to cimetidine.; assay type: functional, tissue-based; details: Cardiac atrium
[3] = Inhibition of the positive chronotropic response (H2-antagonism) of guinea pig right atrium relative to cimetidine.; assay type: functional, Cavia porcellus, Cardiac atrium
[4] = target: Histamine H2 receptor (Cavia porcellus) (UniProt P47747); assay: Histamine H2 receptor antagonistic activity at a concentration of 0.3 and 1 uM on the isolated guinea pig right atrium.; assay type: functional, tissue-based; details: Cardiac atrium
Histamine H2 receptor [5] = target: T1, Histamine H2 receptor (Cavia porcellus, UniProt P47747); assay: Inhibition of [125I]APT binding to histamine H2 receptor in guinea pig cerebral membranes.; assay type: cell membranes
Procedure, shortened: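 Striatal membranes from male Hartley guinea pigs (200-300 g) in 50 mM sodium/potassium phosphate, pH 7.5, with 0.1% gelatin. Membranes incubated with 125I-APT 120 min at 25 °C, in triplicate. Stopped with cold buffer containing 0.1% BSA, then filtered on polyethylenimine-treated glass-fiber filters and γ-counted. […] Azido compounds handled under dim light.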

[6] = target: Histamine H2 receptor (Cavia porcellus) (UniProt P47747); assay: Histamine H2 receptor antagonism at a concentration of 1 umolar on the isolated guinea pig right atrium.; assay type: functional, tissue-based; details: Cardiac atrium
[7] = target: Histamine H2 receptor (Cavia porcellus) (UniProt P47747); assay: Histamine H2 receptor antagonistic activity at a concentration of 0.3 uM on the isolated guinea pig right atrium; assay type: functional, tissue-based; details: Cardiac atrium
Histamine H1 receptor = Histamine H1 receptor (Cavia porcellus, UniProt P31389); assay: (§1) Histamine H1 receptor antagonistic activity on the isolated guinea pig ileum determined by Schild plot.; assay type: functional, tissue-based; details: read-out: pA2 (converted)
Procedure, shortened: (§2)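 Whole proximal guinea pig ileum segments in Tyrode's solution gassed with 95% O2/5% CO2, isotonic recording at 10 mN load. Cumulative histamine (0.01-3 μM) curves. Antagonist applied 10 min before the curve. pK_B from concentration ratio, or pA2 by Schild plot.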

Histamine H2 receptor [8] = target: T1, Histamine H2 receptor; assay: Inhibition of [125I]APT binding to H2 receptors in guinea pig cerebral membranes.; assay type: cell membranes
Procedure, shortened: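 Striatal membranes from male Hartley guinea pigs (200-300 g) in 50 mM sodium/potassium phosphate, pH 7.5, with 0.1% gelatin. Stopped with cold buffer containing 0.1% BSA, then filtered on polyethylenimine-treated glass-fiber filters and γ-counted. Azido compounds handled under dim light.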

[9] = target: Histamine H2 receptor (Cavia porcellus) (UniProt P47747); assay: Histamine H2 receptor antagonistic activity on the isolated guinea pig right atrium determined by Schild plot.; assay type: functional, tissue-based; details: Cardiac atrium
[10] = target: Muscarinic acetylcholine receptor M3 (Cavia porcellus) (UniProt Q8VH26); assay: Muscarinic acetylcholine receptor M3 antagonistic activity at concentrations of 10 and 30 uM on the isolated guinea pig iluem.; assay type: functional
Procedure, shortened: (§3)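 Guinea pig proximal ileum, isotonic recording under a 10 mN load in gassed Tyrode's solution. Cumulative carbachol (3-300 nM) curves as reference agonist. Antagonist incubated 10 min. pK_B calculated from concentration ratio, or pA2 by Schild plot.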

[11] = target: Histamine H2 receptor (Cavia porcellus) (UniProt P47747); assay: Histamine H2 receptor antagonistic activity at concentrations of 0.1,0.3 and 1 uM on the isolated guinea pig right atrium.; assay type: functional, tissue-based; details: Cardiac atrium
[12] = target: Histamine H2 receptor (Cavia porcellus) (UniProt P47747); assay: Potency to inhibit the positive chronotropic response (H2-antagonism) of guinea pig right atrium relative to cimetidine.; assay type: functional, tissue-based; details: Cardiac atrium
[13] = target: Histamine H1 receptor (Cavia porcellus) (UniProt P31389); assay: Histamine H1 receptor antagonistic activity on the isolated guinea pig ileum determined by Schild plot.
Target sequence in this assay (P31389 whole entry, looked up): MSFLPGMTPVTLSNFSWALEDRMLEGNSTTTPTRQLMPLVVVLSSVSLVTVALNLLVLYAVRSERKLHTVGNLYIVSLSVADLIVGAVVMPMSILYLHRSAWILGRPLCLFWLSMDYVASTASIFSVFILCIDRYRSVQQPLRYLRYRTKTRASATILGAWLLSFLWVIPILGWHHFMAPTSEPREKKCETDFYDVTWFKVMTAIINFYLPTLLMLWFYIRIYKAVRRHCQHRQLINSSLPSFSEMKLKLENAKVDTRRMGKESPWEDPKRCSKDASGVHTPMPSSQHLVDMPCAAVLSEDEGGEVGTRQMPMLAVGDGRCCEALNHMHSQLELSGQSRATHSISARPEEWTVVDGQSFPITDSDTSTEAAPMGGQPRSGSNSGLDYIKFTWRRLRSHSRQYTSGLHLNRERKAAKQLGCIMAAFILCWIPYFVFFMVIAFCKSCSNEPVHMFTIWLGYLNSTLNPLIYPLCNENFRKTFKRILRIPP

[14] = target: Histamine H2 receptor (Cavia porcellus) (UniProt P47747); assay: Histamine H2 receptor antagonistic activity at a concentration of 30 uM on the isolated guinea pig right atrium.; assay type: functional, tissue-based; details: Cardiac atrium
[15] = target: Histamine H1 receptor (Cavia porcellus) (UniProt P31389); assay: as §1; assay type: functional, tissue-based; procedure, shortened: as §2
Target sequence in this assay (P31389 whole entry): as the sequence (P31389 whole entry, looked up) above

[16] = target: Histamine H2 receptor (Cavia porcellus) (UniProt P47747); assay: Histamine H2 receptor antagonistic activity at concentrations of 0.03 and 0.1 uM on the isolated guinea pig right atrium.; assay type: functional, tissue-based; details: Cardiac atrium
[17] = target: Muscarinic acetylcholine receptor M3 (Cavia porcellus, UniProt Q8VH26); assay: muscarinic acetylcholine receptor M3-antagonistic activity on the isolated guinea pig ileum determined by Schild plot.; assay type: functional, tissue-based; details: read-out: pA2 (converted); procedure, shortened: as §3
[18] = target: Muscarinic acetylcholine receptor M3 (Cavia porcellus) (UniProt Q8VH26); assay: muscarinic acetylcholine receptor M3 antagonistic activity on the isolated guinea pig ileum determined by Schild plot.; assay type: functional, tissue-based; procedure, shortened: as §3
Histamine H2 receptor [19] = target: T1, Histamine H2 receptor; assay: Histamine H2 receptor antagonistic activity on the isolated guinea pig right atrium.; details: read-out: pA2 (converted)
[20] = target: Serotonin 2 (5-HT2) receptor (Rattus norvegicus) (UniProt P30994+P08909+P14842); assay: 5-hydroxytryptamine 2 receptor antagonistic activity at concentrations of3,10 and 30 uM on the rat tail artery.; assay type: functional, tissue-based
Procedure, shortened: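 Endothelium-denuded ventral tail artery segments from male Wistar rats (280-350 g), resting force 5 mN, 120 min equilibration with one 1 μM 5-HT priming. Two to three cumulative 5-HT (0.01-10 μM) curves per preparation.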

[21] = target: Adrenergic receptor alpha-1 (Rattus norvegicus) (UniProt P15823+P23944+P43140); assay: Alpha-1 adrenergic receptor antagonistic activity at concentrations of 3,10,30and 100 uM on the rat aorta.; assay type: functional
Procedure, shortened: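 Endothelium-denuded thoracic aortic rings from the same rats, mounted isometrically, resting force 20 mN. Equilibration 140 min with two primings of 0.1 μM (R)-phenylephrine. Cumulative (R)-phenylephrine (0.003-10 μM) curves recorded with 1 μM (±)-propranolol present.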

[22] = target: Beta-1 adrenergic receptor (Cavia porcellus) (UniProt B0FL73); assay: Beta-1 Adrenergic receptor antagonistic activity at concentrations of 10 and 30 uM on the isolated guinea pig right atrium.; assay type: functional, tissue-based; details: Cardiac atrium
Procedure, shortened: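 Spontaneously beating guinea pig right atrium, isometric recording of chronotropic response. Cumulative isoprenaline (0.1-30 nM) curves as reference agonist. Incubation handled as in the H2 protocol. pK_B = -log[antagonist] + log(concentration ratio - 1).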

[23] = target: Histamine H1 receptor (Cavia porcellus) (UniProt P31389); assay: Histamine H1 receptor antagonistic activity at concentrations of 3 and 10 uM on the isolated guinea pig iluem.; assay type: functional; procedure, shortened: as §2
Target sequence in this assay (P31389 whole entry): as the sequence (P31389 whole entry, looked up) above

[24] = target: Histamine H2 receptor (Cavia porcellus) (UniProt P47747); assay: Histamine H2 receptor antagonistic activity at concentrations of 0.3,1 and 3 uM on the isolated guinea pig right atrium.; assay type: functional, tissue-based; details: Cardiac atrium
[25] = target: Muscarinic acetylcholine receptor M3 (Cavia porcellus) (UniProt Q8VH26); assay: muscarinic acetylcholine receptor M3 antagonistic activity at concentrations of 3 and 10 uM on the isolated guinea pig iluem.; assay type: functional; procedure, shortened: as §3
[26] = target: Histamine H2 receptor (Cavia porcellus) (UniProt P47747); assay: Histamine H2 receptor antagonistic activity at a concentration of 0.03 and 1 uM on the isolated guinea pig right atrium.; assay type: functional, tissue-based; details: Cardiac atrium
[27] = target: Histamine H2 receptor (Cavia porcellus) (UniProt P47747); details: Cardiac atrium, 10 uM
[28] = target: Histamine H2 receptor (Cavia porcellus) (UniProt P47747); assay: Histamine H2 receptor antagonistic activity at a concentration of 0.1 uM on the isolated guinea pig right atrium.; assay type: functional, tissue-based; details: Cardiac atrium
[29] = target: Muscarinic acetylcholine receptor M3 (Cavia porcellus) (UniProt Q8VH26); details: 10 uM
[30] = target: Histamine H2 receptor (Cavia porcellus) (UniProt P47747); details: Cardiac atrium
[31] = target: Muscarinic acetylcholine receptor M3 (Cavia porcellus) (UniProt Q8VH26)
[32] = target: Histamine H1 receptor (Cavia porcellus) (UniProt P31389)
Target sequence in this assay (P31389 whole entry): as the sequence (P31389 whole entry, looked up) above

Chain of Histamine H1 receptor (P31389 whole entry): as the sequence (P31389 whole entry, looked up) above
Chain of Histamine H2 receptor (Cavia porcellus) (P47747 whole entry): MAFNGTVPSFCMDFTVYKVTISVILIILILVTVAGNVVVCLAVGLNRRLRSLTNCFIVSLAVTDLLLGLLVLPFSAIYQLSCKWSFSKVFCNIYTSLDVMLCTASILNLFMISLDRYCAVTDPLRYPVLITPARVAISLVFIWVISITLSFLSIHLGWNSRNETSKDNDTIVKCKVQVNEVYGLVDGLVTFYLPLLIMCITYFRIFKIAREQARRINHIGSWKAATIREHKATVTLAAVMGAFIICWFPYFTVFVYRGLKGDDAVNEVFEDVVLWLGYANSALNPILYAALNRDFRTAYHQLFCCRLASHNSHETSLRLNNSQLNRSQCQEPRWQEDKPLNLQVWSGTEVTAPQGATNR
T1 sequence (P47747 whole entry): as above
Chain of Muscarinic acetylcholine receptor M3 (Cavia porcellus) (Q8VH26 1-587): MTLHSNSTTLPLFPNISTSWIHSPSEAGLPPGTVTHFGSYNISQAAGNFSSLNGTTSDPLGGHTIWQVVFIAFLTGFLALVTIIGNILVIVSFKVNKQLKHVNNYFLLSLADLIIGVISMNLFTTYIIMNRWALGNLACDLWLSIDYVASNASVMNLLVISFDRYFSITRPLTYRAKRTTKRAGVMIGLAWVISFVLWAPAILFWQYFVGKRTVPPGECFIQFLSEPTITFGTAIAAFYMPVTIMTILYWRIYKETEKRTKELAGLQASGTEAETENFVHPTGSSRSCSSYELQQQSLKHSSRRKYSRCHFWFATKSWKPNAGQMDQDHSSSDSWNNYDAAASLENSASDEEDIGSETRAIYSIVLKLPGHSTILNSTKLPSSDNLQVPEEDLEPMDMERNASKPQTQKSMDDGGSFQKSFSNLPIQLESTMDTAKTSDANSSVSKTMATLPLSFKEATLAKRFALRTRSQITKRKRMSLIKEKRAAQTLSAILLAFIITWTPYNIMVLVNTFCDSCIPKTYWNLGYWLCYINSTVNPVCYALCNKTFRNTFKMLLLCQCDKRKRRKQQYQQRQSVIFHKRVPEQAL
Chain of Serotonin 2 (5-HT2) receptor (Rattus norvegicus) (P08909 whole entry, looked up): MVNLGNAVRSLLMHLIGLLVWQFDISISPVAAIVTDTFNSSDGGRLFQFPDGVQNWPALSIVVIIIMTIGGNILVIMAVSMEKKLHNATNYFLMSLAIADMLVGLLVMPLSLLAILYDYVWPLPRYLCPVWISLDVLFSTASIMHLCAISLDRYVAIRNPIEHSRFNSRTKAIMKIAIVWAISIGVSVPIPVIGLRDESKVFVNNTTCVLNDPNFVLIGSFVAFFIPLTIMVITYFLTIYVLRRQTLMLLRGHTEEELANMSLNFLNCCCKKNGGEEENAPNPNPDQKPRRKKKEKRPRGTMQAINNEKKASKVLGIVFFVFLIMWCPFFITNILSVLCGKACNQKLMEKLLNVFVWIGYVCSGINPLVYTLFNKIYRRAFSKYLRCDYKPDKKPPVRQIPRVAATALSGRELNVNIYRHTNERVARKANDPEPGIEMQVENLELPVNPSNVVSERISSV
Chain of Serotonin 2 (5-HT2) receptor (Rattus norvegicus) (P14842 whole entry, looked up): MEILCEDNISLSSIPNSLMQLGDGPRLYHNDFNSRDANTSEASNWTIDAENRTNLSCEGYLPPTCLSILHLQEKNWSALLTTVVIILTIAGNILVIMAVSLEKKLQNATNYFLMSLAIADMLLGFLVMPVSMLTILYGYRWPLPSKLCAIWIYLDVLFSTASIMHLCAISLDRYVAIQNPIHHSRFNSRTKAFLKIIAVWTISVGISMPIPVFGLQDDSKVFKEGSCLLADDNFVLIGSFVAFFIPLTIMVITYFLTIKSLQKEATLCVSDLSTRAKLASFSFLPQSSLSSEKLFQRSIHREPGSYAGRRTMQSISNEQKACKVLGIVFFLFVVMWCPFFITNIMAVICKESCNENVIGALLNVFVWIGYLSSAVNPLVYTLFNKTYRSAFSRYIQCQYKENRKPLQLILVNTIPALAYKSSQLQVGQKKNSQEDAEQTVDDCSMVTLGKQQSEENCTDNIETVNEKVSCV
Chain of Serotonin 2 (5-HT2) receptor (Rattus norvegicus) (P30994 whole entry, looked up): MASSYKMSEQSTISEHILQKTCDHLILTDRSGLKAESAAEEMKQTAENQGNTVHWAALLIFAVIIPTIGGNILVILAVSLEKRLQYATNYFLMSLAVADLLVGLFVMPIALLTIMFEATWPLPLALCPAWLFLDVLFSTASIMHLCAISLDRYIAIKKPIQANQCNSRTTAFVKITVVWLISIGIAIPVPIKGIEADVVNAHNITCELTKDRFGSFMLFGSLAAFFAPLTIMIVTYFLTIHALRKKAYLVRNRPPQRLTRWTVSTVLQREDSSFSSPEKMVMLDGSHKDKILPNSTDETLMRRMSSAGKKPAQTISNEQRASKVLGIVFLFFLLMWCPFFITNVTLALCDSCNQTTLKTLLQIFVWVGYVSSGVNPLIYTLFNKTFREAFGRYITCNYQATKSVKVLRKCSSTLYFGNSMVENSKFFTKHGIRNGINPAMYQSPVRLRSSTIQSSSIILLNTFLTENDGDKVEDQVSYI
Chain of Muscarinic acetylcholine receptor M3 (Q8VH26 whole entry): as the sequence (Q8VH26 1-587) above
Chain of Beta-1 adrenergic receptor (Cavia porcellus) (B0FL73 1-467): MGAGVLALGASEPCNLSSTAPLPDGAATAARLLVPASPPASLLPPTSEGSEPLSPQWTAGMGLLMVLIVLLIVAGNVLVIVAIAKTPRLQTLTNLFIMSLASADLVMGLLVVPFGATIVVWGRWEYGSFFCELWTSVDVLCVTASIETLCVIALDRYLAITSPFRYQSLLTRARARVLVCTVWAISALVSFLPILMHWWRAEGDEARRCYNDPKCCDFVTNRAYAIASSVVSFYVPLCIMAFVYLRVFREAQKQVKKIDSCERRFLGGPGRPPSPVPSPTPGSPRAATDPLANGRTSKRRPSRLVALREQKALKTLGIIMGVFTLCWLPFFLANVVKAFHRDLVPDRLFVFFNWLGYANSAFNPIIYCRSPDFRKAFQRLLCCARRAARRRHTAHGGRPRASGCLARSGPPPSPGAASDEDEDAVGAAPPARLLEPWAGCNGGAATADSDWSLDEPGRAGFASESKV

SMILES: N#CN/C(=N\CCCNc1ccccc1[N+](=O)[O-])NCCCOc1cccc(CN2CCCCC2)c1
pKB [1]: 7.52
Relative potency [2]: 1320%

SMILES: N#CN/C(=N\CCCOc1cccc(CN2CCCCC2)c1)NCC(O)CNC(=O)c1ccccc1 (stereo not drawn)
Relative potency [3]: 813%
pKB [4]: 7.31

SMILES: CNC(=C[N+](=O)[O-])NCCSCc1ccc(CN(C)C)o1 [RANITIDINE]
Ki (Histamine H2 receptor [5]): 53.7 nM
pKB [6]: 7.2
Relative potency [2]: 631%

SMILES: N#CN/C(=N\CCNc1ccc(N=[N+]=[N-])cc1[N+](=O)[O-])NCCCCOc1cccc(CN2CCCCC2)c1
pKB [7]: 7.47
Relative potency [2]: 1180%

SMILES: N#CN/C(=N\CCNS(=O)(=O)c1ccccc1)NCCCOc1cccc(CN2CCCCC2)c1
Relative potency [3]: 186%
pKB [4]: 6.67

SMILES: N#CN/C(=N\CCCOc1cccc(CN2CCCCC2)c1)N1CCN(C(=O)c2ccccc2)CC1
Relative potency [3]: 6%
pKB [14]: 5.16

SMILES: CC(C)(C)OC(=O)Nc1ccc(C(=O)NCC/N=C(\NC#N)NCCCOc2cccc(CN3CCCCC3)c2)cc1
Relative potency [3]: 295%
pKB [4]: 6.87

SMILES: N#CN/C(=N\CCCOc1cccc(CN2CCCCC2)c1)NCC(O)CNc1ccccc1[N+](=O)[O-] (stereo not drawn)
pKB [1]: 7.34
Relative potency [2]: 871%

SMILES: N#CN=C(NCCCOc1cccc(CN2CCCCC2)c1)NCCNC(=O)c1cccc(I)c1
Kb (Histamine H1 receptor): 2240 nM
Ki (Histamine H2 receptor [8]): 2.63 nM

SMILES: N#CN/C(=N\CCCNc1ccc(N=[N+]=[N-])cc1[N+](=O)[O-])NCCCOc1cccc(CN2CCCCC2)c1
pKB [7]: 6.79
Relative potency [2]: 245%

SMILES: N#CN/C(=N\CCNc1ccccc1[N+](=O)[O-])NCCCCOc1cccc(CN2CCCCC2)c1
pKB [26]: 8.04
Relative potency [2]: 4360%

SMILES: N#CN=C(NCCCOc1cccc(CN2CCCCC2)c1)NCCNC(=O)c1ccc(N=[N+]=[N-])c(I)c1
Kb (Histamine H2 receptor [19]): 155 nM

SMILES: N#CN/C(=N\CCNc1ccccc1[N+](=O)[O-])NCCCOc1cccc(CN2CCCCC2)c1
pKB [28]: 7.45
Relative potency [2]: 1120%

Further lines, with some results ahead:

Kb (Histamine H1 receptor): 26900 nM
Ki (Histamine H2 receptor [8]): 9.77 nM
Slope [9]: 1.09
pKB [6]: 7.22
pKB [10]: 5.16
pKB [11]: 7.28
Relative potency [12]: 660%
Slope [13]: 0.88
SMILES: N#CN/C(=N\CCNC(=O)c1ccc(N)cc1)NCCCOc1cccc(CN2CCCCC2)c1 [AMINOPOTENTIDINE]

pKB [7]: 6.63
Relative potency [2]: 170%
SMILES: N#CN/C(=N\CCCNC(=O)c1ccc(N=[N+]=[N-])cc1)NCCCCOc1cccc(CN2CCCCC2)c1

pKB [7]: 7.35
Relative potency [2]: 891%
SMILES: N#CN/C(=N\CCNC(=O)c1ccc(N)c(I)c1)NCCCCOc1cccc(CN2CCCCC2)c1

Slope [15]: 0.91
Kb (Histamine H1 receptor): 1580 nM
pKB [16]: 7.79
Kb [17]: 1700 nM
Slope [18]: 1.04
Relative potency [2]: 2460%
Kb (Histamine H2 receptor [19]): 16.2 nM
SMILES: N#CN/C(=N\CCNC(=O)c1cc(I)c(N)c(I)c1)NCCCOc1cccc(CN2CCCCC2)c1

pKB [20]: 6.05
pKB [21]: 6.17
pKB [22]: 5.12
pKB [23]: 5.62
Slope [9]: 1.2
pKB [24]: 6.98
Relative potency [2]: 257%
pKB [25]: 5.48
SMILES: N#CN/C(=N\CCNC(=O)c1ccc(N=[N+]=[N-])c(I)c1)NCCCOc1cccc(CN2CCCCC2)c1

pKB [7]: 7.54
Relative potency [2]: 1380%
SMILES: N#CN/C(=N\CCNC(=O)c1ccc(N=[N+]=[N-])cc1)NCCCCOc1cccc(CN2CCCCC2)c1

Ki (Histamine H2 receptor [5]): 0.708 nM
Kb (Histamine H2 receptor [19]): 27.5 nM
SMILES: N#CN=C(NCCCOc1cccc(CN2CCCCC2)c1)NCCNC(=O)c1ccc(N)c(I)c1

pKB [4]: 7.86
Relative potency [2]: 2880%
SMILES: N#CN/C(=N\CCNC(=O)c1cc(I)c(N)c(I)c1)NCCCCOc1cccc(CN2CCCCC2)c1

pKB [27]: 5.95
SMILES: N#CN/C(=N\CCN)NCCCOc1cccc(CN2CCCCC2)c1
Relative potency [3]: 36%

pKB [7]: 7.57
Relative potency [12]: 1480%
pKB [29]: 5.61
pKB [30]: 7.62
Slope [13]: 1.25
SMILES: N#CN/C(=N\CCNC(=O)c1cccc(I)c1)NCCCOc1cccc(CN2CCCCC2)c1

pKB [4]: 7.29
SMILES: N#CN/C(=N\CCNC(=O)c1cccc(N)c1)NCCCOc1cccc(CN2CCCCC2)c1
Relative potency [3]: 776%

Ki (Histamine H2 receptor [8]): 5.25 nM
pKB [6]: 6.56
Relative potency [12]: 145%
pKB [31]: 5.59
pKB [32]: 6.15
SMILES: N#CN/C(=N\CCNC(=O)c1cccc(I)c1)NCCCCOc1cccc(CN2CCCCC2)c1
